ChEMBL document CHEMBL2062476, “One pot efficient diversity oriented synthesis of polyfunctional styryl thiazolopyrimidines and their bio-evaluation as antimalarial and anti-HIV agents” (Eur J Med Chem, 2012)
In brackets after ≈: the same amount, converted by molar mass.

How the values were obtained:
Plasmodium falciparum [1] = test: Antimalarial activity against chloroquine sensitive Plasmodium falciparum 3D7 infected in RBCs incubated for 72 hrs by SYBRgreen dye based fluorometric assay; assay type: functional, organism-based; conditions: 3D7, 72 h
Outline: (§1)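 Parasites kept in RPMI-1640 (HEPES) with 0.5% AlbuMaxII, 0.2% glucose, 0.2% NaHCO3, 15 µM hypoxanthine, 37 °C, 5% CO2. Compounds in DMSO (10mg/mL stock), two-fold serial dilutions. Infected erythrocytes added at 4% haematocrit, 1% parasitaemia, incubated 72 h. Lysis buffer with SYBR green added for 4 h in the dark at room temp. Fluorescence read at ex 485/em 535 nm. IC50 taken from parasite DNA content relative to controls.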

Plasmodium falciparum [2] = test: Antimalarial activity against chloroquine resistant Plasmodium falciparum K1 infected in RBCs incubated for 72 hrs by SYBRgreen dye based fluorometric assay; assay type: functional, organism-based; conditions: K1, 72 h; outline: as §1
[3] = Cytotoxicity against african green monkey Vero C1008 cells incubated for 72 hrs by resazurin dye based fluorometric assay; assay type: cell-based; conditions: chlorocebus sabaeus
Outline: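 Vero (C1008) cells grown in MEM with 15% FBS, 37 °C, 5% CO2; trypsinized, seeded at 1 × 10^5 cells/mL and left to adhere overnight. Serial compound dilutions added for 72 h. Resazurin added, fluorescence read after 4 h; CC50 derived from viability.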

[4] = Selectivity index, ratio of CC50 for african green monkey Vero C1008 cells to IC50 for chloroquine sensitive Plasmodium falciparum 3D7; assay type: functional
Outline: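 SI = CC50 in Vero cells (resazurin, 72 h) divided by IC50 against P. falciparum 3D7. The IC50 came from a SYBR green assay: cultures in RPMI-1640 with 0.5% AlbuMaxII and 15 µM hypoxanthine, 4% haematocrit, 1% parasitaemia, two-fold dilutions, 72 h at 37 °C. Lysis with SYBR green for 4 h, read at ex 485/em 535 nm.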

[5] = Selectivity index, ratio of CC50 for african green monkey Vero C1008 cells to IC50 for chloroquine resistant Plasmodium falciparum K1; assay type: functional
Outline: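 Vero C1008 cells grown in MEM with 15% FBS. Seeded at 1 × 10^5 cells/mL, left to adhere overnight, then exposed to serial compound dilutions for 72 h. Viability read by resazurin fluorescence after 4 h and CC50 derived. SI = CC50 / IC50 against K1, with IC50 from the 72 h SYBR green parasite assay.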

[6] = test system: Human immunodeficiency virus; test: Inhibition of HIV reverse transcriptase activity at 10 ug/ml incubated at 37 degC for 1 hr by ELISA RT assay
Outline: (§2)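 Colorimetric ELISA kit: template/primer with dNTPs (digoxigenin- and biotin-labelled dUTP) plus HIV-1 RT in lysis buffer, 60 µl total, 37 °C for 1 h; no-RT lysis buffer as negative control. Product captured on streptavidin plate 1 h at 37 °C, anti-DIG-POD (200 mU/mL) 1 h, ABTS substrate; OD 405 nm (reference 490 nm).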

[7] = test system: Human immunodeficiency virus; test: Inhibition of HIV reverse transcriptase activity at 100 ug/ml incubated at 37 degC for 1 hr by ELISA RT assay; outline: as §2

Structure (SMILES)	IC50 (Plasmodium falciparum [1])	IC50 (Plasmodium falciparum [2])	CC50 at 72 h [3]	Ratio CC50/IC50 [4]	Ratio CC50/IC50 [5]	inhibition [6]	inhibition [7]
COc1cc(/C=C/C(=O)C2=C(/C=C/c3cc(OC)c(OC)c(OC)c3)N=C3SC=C(C)N3C2c2ccccc2)cc(OC)c1OC (centres undefined)	0.5 µg/mL (≈ 0.78 µM)	< 0.3 µg/mL	260 µg/mL (≈ 407 µM)	520.94	>868.23	5.69%	66.9%
COc1cc(/C=C\C2=C(C(=O)/C=C/c3cc(OC)c(OC)c(OC)c3)C(c3cc(OC)c(OC)c(OC)c3)N3C(C)=CSC3=N2)cc(OC)c1OC (centres undefined)	6.82 µg/mL (≈ 9.33 µM)	< 0.76 µg/mL	167 µg/mL (≈ 228 µM)	24.44	>219.3	48.4%	55.9%
CC1=CSC2=NC(/C=C/c3ccc(OCc4ccccc4)cc3)=C(C(=O)/C=C/c3ccc(OCc4ccccc4)cc3)C(c3ccc(Cl)cc3)N12 (centres undefined)	6.97 µg/mL (≈ 9.85 µM)	19.6 µg/mL (≈ 27.6 µM)	> 500 µg/mL	>71.74	>25.56	17.6%	18.6%
COc1ccc(C2C(C(=O)/C=C/c3ccc(Cl)cc3)=C(/C=C/c3ccc(Cl)cc3)N=C3SC=C(C)N32)cc1 (centres undefined)	5.3 µg/mL (≈ 9.47 µM)	1.49 µg/mL (≈ 2.66 µM)	273 µg/mL (≈ 487 µM)	51.42	182.89	31.2%	50.9%
COc1ccc(C2C(C(=O)/C=C/c3ccc(F)cc3)=C(/C=C/c3ccc(F)cc3)N=C3SC=C(C)N32)cc1 (centres undefined)	5.15 µg/mL (≈ 9.78 µM)	1.09 µg/mL (≈ 2.07 µM)	261 µg/mL (≈ 495 µM)	50.65	239.29	9.22%	41.4%
CC1=CSC2=NC(/C=C/c3cccc(Cl)c3)=C(C(=O)/C=C/c3cccc(Cl)c3)C(c3ccc(Cl)cc3)N12 (centres undefined)	2.25 µg/mL (≈ 3.99 µM)	< 0.76 µg/mL	317 µg/mL (≈ 563 µM)	141.02	>417.5	13.2%	16.6%
CC1=CSC2=NC(/C=C/c3ccc(Br)cc3)=C(C(=O)/C=C/c3ccc(Br)cc3)C(c3ccccc3)N12 (centres undefined)	5.38 µg/mL (≈ 8.7 µM)	2.5 µg/mL (≈ 4.04 µM)	282 µg/mL (≈ 457 µM)	52.48	112.93	39.8%	55.4%
CC1=CSC2=NC(/C=C/c3ccc(Cl)cc3)=C(C(=O)/C=C/c3ccc(Cl)cc3)C(c3ccc(Cl)cc3)N12 (centres undefined)	0.85 µg/mL (≈ 1.51 µM)	0.6 µg/mL (≈ 1.06 µM)	309 µg/mL (≈ 548 µM)	363.57	515.05	10.6%	11.4%
CC1=CSC2=NC(/C=C/c3ccc(F)cc3)=C(C(=O)/C=C/c3ccc(F)cc3)C(c3ccccc3)N12 (centres undefined)	2.68 µg/mL (≈ 5.4 µM)	1.59 µg/mL (≈ 3.2 µM)	306 µg/mL (≈ 616 µM)	114.22	192.53	30%	59.2%
CC1=CSC2=NC(/C=C/c3cccc(Cl)c3)=C(C(=O)/C=C/c3cccc(Cl)c3)C(c3ccccc3)N12 (centres undefined)	0.79 µg/mL (≈ 1.49 µM)	1.2 µg/mL (≈ 2.27 µM)	286 µg/mL (≈ 540 µM)	361.96	238.29	15.4%	54.5%
CC1=CSC2=NC(/C=C/c3ccc4c(c3)OCO4)=C(C(=O)/C=C/c3ccc4c(c3)OCO4)C(c3ccccc3)N12 (centres undefined)	5.07 µg/mL (≈ 9.24 µM)	1.09 µg/mL (≈ 1.99 µM)	497 µg/mL (≈ 905 µM)	97.97	455.71		
CC1=CSC2=NC(/C=C/c3ccccc3Cl)=C(C(=O)/C=C/c3ccccc3Cl)C(c3ccc(Cl)cc3)N12 (centres undefined)	5.9 µg/mL (≈ 10.5 µM)	2.79 µg/mL (≈ 4.95 µM)	430 µg/mL (≈ 762 µM)	72.84	154.03	18%	26.1%
CC1=CSC2=NC(/C=C/c3ccccc3)=C(C(=O)/C=C/c3ccccc3)C(c3ccc(Cl)cc3)N12 (centres undefined)	0.5 µg/mL (≈ 1.01 µM)	0.27 µg/mL (≈ 0.545 µM)	320 µg/mL (≈ 646 µM)	639.3	1183.89	23.6%	30.6%
COc1ccc(/C=C/C(=O)C2=C(/C=C/c3ccc(OC)cc3)N=C3SC=C(C)N3C2c2cc(OC)c(OC)c(OC)c2)cc1 (centres undefined)	1.57 µg/mL (≈ 2.57 µM)	0.71 µg/mL (≈ 1.16 µM)	348 µg/mL (≈ 570 µM)	221.57	489.94	30.1%	51.3%
CC1=CSC2=NC(/C=C/c3ccccc3Cl)=C(C(=O)/C=C/c3ccccc3Cl)C(c3ccccc3)N12 (centres undefined)	0.56 µg/mL (≈ 1.06 µM)	0.36 µg/mL (≈ 0.68 µM)	206 µg/mL (≈ 389 µM)	367.88	572.25	38.9%	73.4%
COc1ccc(C2C(C(=O)/C=C/c3ccccc3)=C(/C=C/c3ccccc3)N=C3SC=C(C)N32)cc1 (centres undefined)	2.11 µg/mL (≈ 4.3 µM)	0.85 µg/mL (≈ 1.73 µM)	211 µg/mL (≈ 430 µM)	99.95	248.11	39.4%	48.6%
COc1ccc(C2C(C(=O)/C=C/c3cccs3)=C(/C=C/c3cccs3)N=C3SC=C(C)N32)cc1 (centres undefined)	5.17 µg/mL (≈ 10.3 µM)	2.03 µg/mL (≈ 4.04 µM)	235 µg/mL (≈ 468 µM)	45.48	115.83	47.7%	54.4%
Cc1ccnc2c1NC(=O)c1cccnc1N2C1CC1						97.9%	
COc1ccc(C2C(C(=O)/C=C/c3ccc4c(c3)OCO4)=C(/C=C/c3ccc4c(c3)OCO4)N=C3SC=C(C)N32)cc1 (centres undefined)	3.94 µg/mL (≈ 6.81 µM)	1.14 µg/mL (≈ 1.97 µM)	418 µg/mL (≈ 722 µM)	106		58.8%	70.8%
